These results are taken from ChEMBL document CHEMBL4828720, “Macrocyclic Immunoproteasome Inhibitors as a Potential Therapy for Alzheimer's Disease” (J Med Chem, 2021).

Experiment [1] concerns the target T1, Proteasome subunit beta type-8 (Homo sapiens, UniProt P28062).
T1 sequence (P28062 whole entry): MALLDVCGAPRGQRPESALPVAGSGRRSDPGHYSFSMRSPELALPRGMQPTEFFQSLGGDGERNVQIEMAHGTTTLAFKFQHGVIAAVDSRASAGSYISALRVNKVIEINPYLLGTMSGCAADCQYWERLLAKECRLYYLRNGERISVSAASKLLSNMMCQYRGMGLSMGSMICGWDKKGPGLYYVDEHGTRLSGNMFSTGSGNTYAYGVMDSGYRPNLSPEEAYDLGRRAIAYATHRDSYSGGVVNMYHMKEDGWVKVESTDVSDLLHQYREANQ
The experiment can be described thus: Inhibition of human 20S proteasome LMP7 using Ac-ANW-AMC as fluorogenic substrate measured every minute for 1 hr by fluorescence assay. The essentials:
(§1)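 Purified human 20S constitutive or immunoproteasome, 50 ng in 20 mM Tris-HCl, 0.5 mM EDTA, 0.035% SDS, pH 8.0. Preincubated 1 h with inhibitor at 3-10,000 nM (8 concentrations). Substrates at 100 μM: Ac-PAL-AMC (LMP2), Ac-nLPnLD-AMC (Y), Ac-ANW-AMC (LMP7). Ac-WLA-AMC (X) at 20 μM. AMC fluorescence (360/460 nm) read each minute for 1 h; 3 replicates.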

Experiment [2] in a line: Inhibition of human 20S proteasome X using Ac-WLA-AMC as fluorogenic substrate measured every minute for 1 hr by fluorescence assay. Summed up: as §1
Experiment [3] deals with T2, Proteasome subunit beta type-9 (Homo sapiens, UniProt P28065).
T2 sequence (P28065 whole entry): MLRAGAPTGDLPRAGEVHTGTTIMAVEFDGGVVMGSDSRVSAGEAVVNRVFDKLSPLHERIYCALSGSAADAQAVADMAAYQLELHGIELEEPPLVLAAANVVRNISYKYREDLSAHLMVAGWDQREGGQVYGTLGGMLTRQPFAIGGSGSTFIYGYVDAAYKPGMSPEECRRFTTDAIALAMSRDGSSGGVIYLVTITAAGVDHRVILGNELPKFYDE
The experiment in a line: Inhibition of human 20S proteasome LMP2 using Ac-PAL-AMC as fluorogenic substrate measured every minute for 1 hr by fluorescence assay. Summed up: (§2)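 Preincubated 1 h with inhibitor at 3-10,000 nM (8 concentrations). Substrates at 100 μM: Ac-PAL-AMC (LMP2), Ac-nLPnLD-AMC (Y), Ac-ANW-AMC (LMP7). Ac-WLA-AMC (X) at 20 μM. AMC fluorescence (360/460 nm) read each minute for 1 h; 3 replicates.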

The target in experiment [4] is T2, Proteasome subunit beta type-9. The experiment can be described thus: Inhibition of human 20S proteasome LMP2 activity in human RPMI-8226 cells overexpressing ABCB1 using Ac-PAL-AMC as fluorogenic substrate incubated for 72 hrs by fluorescence assay. Type of experiment: cell-based.
Experiment [5] shares this target. The experiment in a line: Inhibition of human 20S proteasome LMP2 activity in human RPMI-8226 cells using Ac-PAL-AMC as fluorogenic substrate incubated for 72 hrs by fluorescence assay. The format is cell-based.
Experiment [6] can be described thus: Inhibition of human 20S proteasome Y using Ac-nLPnLD-AMC as fluorogenic substrate measured every minute for 1 hr by fluorescence assay. The essentials:
as §2

A further experiment is filed under the species Homo sapiens. The experiment can be described thus: Selectivity index, ratio of IC50 for inhibition of human 20S proteasome LMP2 activity in human RPMI-8226 cells overexpressing ABCB1 to IC50 for inhibition of human 20S proteasome LMP2 activity in human RPMI-8226 cells. Type of experiment: cell-based. Summed up: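 Carfilzomib-resistant RPMI 8226/ABCB1 line, kept drug-free for two weeks, alongside parental RPMI 8226. Cells exposed to varying inhibitor concentrations for 72 h, n=3 per concentration. Lysates (5 μg protein, pH 8.0 Tris/EDTA/0.035% SDS buffer) read with 100 μM Ac-PAL-AMC at ex 360/em 460 nm every minute for 1 h. IC50 from curve fitting, mean ± SD.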

A value given as a limit tells only on which side of the number the result lay.

As to `CC(C)C[C@H](NC(=O)[C@@H]1Cc2ccc(cc2)OCCCCCCC(=O)N2CCC[C@H]2C(=O)N1)C(=O)[C@@]1(C)CO1`, the half-maximal inhibitory concentration (IC50) in experiment [1] is over 10 µM; in experiment [2] it was over 10 µM; in experiment [3], 0.423 µM.
Consider `CC(C)C[C@H](NC(=O)[C@@H]1COCCCCCC(=O)N2CC(F)(F)C[C@H]2C(=O)N1)C(=O)[C@@]1(C)CO1`, for which the IC50 in experiment [1] was over 10 µM; in experiment [2] it was over 10 µM; in experiment [3] it was 0.238 µM.
As for `CC(C)C[C@H](NC(=O)[C@@H]1COCCCCCC(=O)N2CCCC[C@H]2C(=O)N1)C(=O)[C@@]1(C)CO1`, the figures for the IC50 in experiment [1], in experiment [2] and in experiment [3] were over 10 µM, over 10 µM and 1.24 µM, respectively.
On to `CC(=O)NCC(=O)N1CCC[C@H]1C(=O)N[C@@H](Cc1ccccc1)C(=O)N[C@@H](CC(C)C)C(=O)[C@@]1(C)CO1`, for which the IC50 in experiment [2] was over 10 µM.
Consider `CC(C)C[C@H](NC(=O)[C@@H]1COCCCCCCC(=O)N2CCC[C@H]2C(=O)N1)C(=O)[C@@]1(C)CO1`, for which the IC50 is over 10 µM in experiment [1], 4.64 µM in experiment [2] and 0.563 µM in experiment [3].
For `C[C@]1(C(=O)[C@H](Cc2ccccc2)NC(=O)[C@@H]2COCCCCCC(=O)N3CCC[C@H]3C(=O)N2)CO1`, in that order: over 10 µM, over 10 µM and 0.251 µM.
With `CC(C)C[C@H](NC(=O)[C@@H]1COCCCCCC(=O)NCC(=O)N2CCC[C@H]2C(=O)N1)C(=O)[C@@]1(C)CO1`, the half-inhibitory concentration (IC50) was over 10 µM in experiment [1]; over 10 µM in experiment [4]; over 10 µM in experiment [5]; over 10 µM in experiment [2]; 0.0694 µM in experiment [3].
As to `CC(C)C[C@H](NC(=O)[C@@H]1Cc2ccc(cc2)OCCCCCCCCC(=O)N2CCC[C@H]2C(=O)N1)C(=O)[C@@]1(C)CO1`, the IC50 in experiment [1] is 0.342 µM; in experiment [6] it was 0.415 µM; in experiment [2], 5 µM; in experiment [3] it was 0.414 µM.
In experiment [2], `CC(C)C[C@H](NC(=O)[C@H](Cc1ccccc1)NC(=O)[C@@H]1CCCN1C(=O)CNC(=O)c1cnccn1)C(=O)[C@@]1(C)CO1` gave an IC50 of over 10 µM.
For the molecule `CC(C)C[C@H](NC(=O)[C@@H]1Cc2ccc(cc2)OCCCCCCCC(=O)N2CCC[C@H]2C(=O)N1)C(=O)[C@@]1(C)CO1`, the IC50 in experiment [1] is 1.52 µM; in experiment [4], 0.161 µM; in experiment [6] it was 0.715 µM; in experiment [5] it was 0.0339 µM; in experiment [2], 4.77 µM; in experiment [3], 0.129 µM. The Ratio IC50 in the experiment listed under Homo sapiens was found to be 4.7.
For the molecule `CC(C)C[C@H](NC(=O)[C@@H]1COCCCCCC(=O)N2C[C@H](F)C[C@H]2C(=O)N1)C(=O)[C@@]1(C)CO1`, the IC50 in experiment [1] is over 10 µM; in experiment [6] it was over 10 µM; in experiment [2] it was over 10 µM; in experiment [3] it was 2.13 µM.
With `CC(C)C[C@H](NC(=O)[C@@H]1COCCCCCC(=O)N2CC[C@H]2C(=O)N1)C(=O)[C@@]1(C)CO1`, the IC50 in experiment [1] is over 10 µM; in experiment [2], over 10 µM; in experiment [3], 0.261 µM.
Regarding `CC(C)C[C@H](NC(=O)[C@@H]1COCCCCCC(=O)N2CCC[C@@]2(C)C(=O)N1)C(=O)[C@@]1(C)CO1`, the IC50 in experiment [1] was over 10 µM; in experiment [2], over 10 µM; in experiment [3] it was 4.58 µM.
Take `CC(C)C[C@H](NC(=O)[C@@H]1COCCCCCCC(=O)NCC(=O)N2CCC[C@H]2C(=O)N1)C(=O)[C@@]1(C)CO1`: the 50% inhibitory concentration (IC50) in experiment [1] was over 10 µM; in experiment [4], over 10 µM; in experiment [5] it was over 10 µM; in experiment [2], over 10 µM; in experiment [3], 0.0656 µM.
With `CC(C)C[C@H](NC(=O)[C@@H]1COCCCCCC(=O)N2CCC[C@H]2C(=O)N1)C(=O)[C@@]1(C)CO1`, the IC50 in experiment [1] was over 10 µM; in experiment [4], 0.147 µM; in experiment [6] it was 1.5 µM; in experiment [5], 0.0358 µM; in experiment [2] it was 1.08 µM; in experiment [3], 0.413 µM. Further, the Ratio IC50 in the experiment listed under Homo sapiens is 4.1.
For the molecule `CC(C)C[C@H](NC(=O)[C@@H]1COCCCCCCCC(=O)N2CCC[C@H]2C(=O)N1)C(=O)[C@@]1(C)CO1`, the IC50 is over 10 µM in experiment [1], over 10 µM in experiment [2] and 0.158 µM in experiment [3].
As for `C[C@]1(C(=O)[C@H](CC2CCCCC2)NC(=O)[C@@H]2Cc3ccc(cc3)OCCCCCCCC(=O)N3CCC[C@H]3C(=O)N2)CO1`, the IC50 in experiment [1] came to 2.69 µM; in experiment [2], 5 µM; in experiment [3], 0.168 µM.
In the case of `C[C@]1(C(=O)[C@H](CC2CCCCC2)NC(=O)[C@@H]2COCCCCCC(=O)N3CCC[C@H]3C(=O)N2)CO1`, the IC50 was 5.77 µM in experiment [1], over 10 µM in experiment [2] and 0.523 µM in experiment [3].
